Source: ChEMBL document CHEMBL5032502, “Syntheses, Biological Evaluations, and Mechanistic Studies of Benzo[c][1,2,5]oxadiazole Derivatives as Potent PD-L1 Inhibitors with In Vivo Antitumor Activity” (J Med Chem, 2021)
Active and inactive are the calls of the source. No cut-off for these calls is given here.

How the values were obtained:
[1] = Cmax in Sprague-Dawley rat at 10 mg/kg, po measured upto 24 hrs by LC-MS analysis; format: ADME, organism-based; set-up: route oral, dose 10 mg/kg, time <=24; conditions: in vivo
Method in brief: (§1)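 Male animals fasted 12 h before dosing. Plasma levels measured by LC-MS, with the prodrug quantified as the parent acid. Mean ± SEM, n = 3.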

[2] = Tmax in Sprague-Dawley rat at 10 mg/kg, po measured upto 24 hrs by LC-MS analysis; format: ADME, organism-based; conditions: in vivo
Method in brief: (§2)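 Male Sprague-Dawley rats or C57BL/6 mice fasted 12 h before dosing, given oral (po) or intravenous (iv) doses. Plasma levels measured by LC-MS. Parameters reported as mean ± SEM, n = 3.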

[3] = Clearance in Sprague-Dawley rat at 2 mg/kg, iv measured upto 24 hrs by LC-MS analysis; format: ADME, organism-based; conditions: in vivo; method in brief: as §1
[4] = biological target: Programmed cell death protein 1 (Homo sapiens) (UniProt Q15116); experiment: Binding affinity to human PD-1 assessed as dissociation constant by surface plasmon resonance analysis
Sequence of Programmed cell death protein 1 (Homo sapiens) (Q15116 whole entry): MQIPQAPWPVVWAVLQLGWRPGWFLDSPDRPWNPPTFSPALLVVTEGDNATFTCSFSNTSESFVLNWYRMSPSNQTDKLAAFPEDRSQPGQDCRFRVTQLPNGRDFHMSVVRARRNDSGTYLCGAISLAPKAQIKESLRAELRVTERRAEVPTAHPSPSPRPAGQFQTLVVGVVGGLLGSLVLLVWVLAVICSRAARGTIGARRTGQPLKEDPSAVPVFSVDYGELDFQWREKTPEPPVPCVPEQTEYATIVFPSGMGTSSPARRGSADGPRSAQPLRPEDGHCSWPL
Method in brief: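 His-tagged human PD-L1 IgV or Fc-tagged human PD-1 IgV immobilized on a CM5 chip by amine coupling in 10 mM sodium acetate, pH 4.5. Compound serially diluted in PBS with 0.05% Tween 20 and 5% DMSO and flowed over the chip. KD fitted by instrument software, mean ± SEM of two to three independent experiments.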

MC-38 [5] = experiment: Cytotoxicity against mouse MC38 cells assessed as inhibition of cell viability at 0.1 to 10 uM incubated for 24 hrs by MTT assay; format: functional, cell-based; conditions: dose 0.1-10 µM
Method in brief: (§3)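 PD-L1⁺/aAPC/CHO-K1 cells (2000/well) or MC38 cells (5000/well) allowed to adhere for 12 h, then exposed to compound in medium with 1% final DMSO for 24 h. MTT added for 4 h, medium replaced with DMSO, absorbance read.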

[6] = AUC (0 to t) in Sprague-Dawley rat at 2 mg/kg, iv measured upto 24 hrs by LC-MS analysis; format: ADME, organism-based; set-up: route intravenous, dose 2 mg/kg, time <=24; conditions: in vivo; method in brief: as §1
[7] = Cmax in Sprague-Dawley rat at 2 mg/kg, iv measured upto 24 hrs by LC-MS analysis; format: ADME, organism-based; set-up: route intravenous, dose 2 mg/kg, time <=24; conditions: in vivo; method in brief: as §1
[8] = Oral bioavailability in Sprague-Dawley rat at 10 mg/kg measured upto 24 hrs by LC-MS analysis; format: ADME, organism-based; conditions: in vivo; method in brief: as §2
CHO-K1 [9] = experiment: Cytotoxicity against CHO-K1 cells expressing PD-L1/aAPC assessed as inhibition of cell viability at 0.1 to 10 uM incubated for 24 hrs by MTT assay; format: functional, cell-based; conditions: Cricetulus griseus, dose 0.1-10 µM; method in brief: as §3
[10] = Tmax in Sprague-Dawley rat at 2 mg/kg, iv measured upto 24 hrs by LC-MS analysis; format: ADME, organism-based; conditions: in vivo; method in brief: as §2
Jurkat [11] = experiment: Cytotoxicity against human Jurkat cells expressing PD-1/NFAT/Luc assessed as inhibition of cell viability at 0.1 to 10 uM incubated for 24 hrs by CCK8 assay; format: functional, cell-based; conditions: dose 0.1-10 µM
Method in brief: (§4)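 PD-1⁺/NFAT-luc/Jurkat cells seeded at 20 000 per well, treated with compound in medium with 1% final DMSO for 24 h. CCK8 added for 4 h, then absorbance read.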

[12] = Half life in Sprague-Dawley rat at 10 mg/kg, po measured upto 24 hrs by LC-MS analysis; format: ADME, organism-based; conditions: in vivo; method in brief: as §1
[13] = AUC (0 to t) in Sprague-Dawley rat at 10 mg/kg, po measured upto 24 hrs by LC-MS analysis; format: ADME, organism-based; set-up: route oral, dose 10 mg/kg, time <=24; conditions: in vivo; method in brief: as §1
[14] = biological target: Programmed cell death protein 1/Programmed cell death 1 ligand 1 (Homo sapiens) (UniProt Q15116+Q9NZQ7); conditions: Jurkat, time 6.0 hrs
[15] = biological target: Voltage-gated inwardly rectifying potassium channel KCNH2 (Homo sapiens, UniProt Q12809); experiment: Inhibition of human ERG
Sequence of Voltage-gated inwardly rectifying potassium channel KCNH2 (Q12809 whole entry): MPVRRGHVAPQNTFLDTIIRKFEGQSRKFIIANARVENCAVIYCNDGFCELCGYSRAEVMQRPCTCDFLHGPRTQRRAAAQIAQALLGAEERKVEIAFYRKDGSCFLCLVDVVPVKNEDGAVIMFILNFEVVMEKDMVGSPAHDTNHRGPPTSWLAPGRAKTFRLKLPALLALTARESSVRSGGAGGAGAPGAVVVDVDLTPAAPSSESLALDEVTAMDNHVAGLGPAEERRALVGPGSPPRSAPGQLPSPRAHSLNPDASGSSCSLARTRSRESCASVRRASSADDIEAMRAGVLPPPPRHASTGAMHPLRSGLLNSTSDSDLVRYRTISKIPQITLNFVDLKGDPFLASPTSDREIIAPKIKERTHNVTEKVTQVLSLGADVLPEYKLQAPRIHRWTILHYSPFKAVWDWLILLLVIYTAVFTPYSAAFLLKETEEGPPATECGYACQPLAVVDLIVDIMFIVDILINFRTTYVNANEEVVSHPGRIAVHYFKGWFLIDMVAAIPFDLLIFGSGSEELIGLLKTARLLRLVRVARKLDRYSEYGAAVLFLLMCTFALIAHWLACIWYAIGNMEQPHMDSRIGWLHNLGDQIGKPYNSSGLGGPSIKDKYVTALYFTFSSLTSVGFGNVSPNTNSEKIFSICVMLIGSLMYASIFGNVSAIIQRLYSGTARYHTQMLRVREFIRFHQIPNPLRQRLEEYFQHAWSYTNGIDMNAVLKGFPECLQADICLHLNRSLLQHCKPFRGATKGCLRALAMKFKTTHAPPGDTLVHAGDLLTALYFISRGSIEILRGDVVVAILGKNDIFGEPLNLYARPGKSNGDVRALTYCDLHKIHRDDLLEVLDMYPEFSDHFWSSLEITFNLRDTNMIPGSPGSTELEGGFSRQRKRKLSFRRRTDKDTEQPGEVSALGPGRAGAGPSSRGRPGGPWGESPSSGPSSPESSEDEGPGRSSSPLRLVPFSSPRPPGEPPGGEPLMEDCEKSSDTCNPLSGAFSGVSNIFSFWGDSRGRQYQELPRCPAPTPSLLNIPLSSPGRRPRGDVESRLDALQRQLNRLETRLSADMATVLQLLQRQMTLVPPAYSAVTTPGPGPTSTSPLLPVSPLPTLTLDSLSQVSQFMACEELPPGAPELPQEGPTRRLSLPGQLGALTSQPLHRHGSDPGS

[16] = Half life in Sprague-Dawley rat at 2 mg/kg, iv measured upto 24 hrs by LC-MS analysis; format: ADME, organism-based; conditions: in vivo; method in brief: as §1
[17] = biological target: T1, Programmed cell death protein 1/Programmed cell death 1 ligand 1 (Homo sapiens, UniProt Q9NZQ7); experiment: Inhibition of human PD-1/PD-L1 interaction assessed as blockade activity incubated for 15 mins by HTRF assay; format: protein-complex assay
T1 sequence (Q15116 whole entry): as the sequence (Q15116 whole entry) above
T1 sequence (Q9NZQ7 whole entry): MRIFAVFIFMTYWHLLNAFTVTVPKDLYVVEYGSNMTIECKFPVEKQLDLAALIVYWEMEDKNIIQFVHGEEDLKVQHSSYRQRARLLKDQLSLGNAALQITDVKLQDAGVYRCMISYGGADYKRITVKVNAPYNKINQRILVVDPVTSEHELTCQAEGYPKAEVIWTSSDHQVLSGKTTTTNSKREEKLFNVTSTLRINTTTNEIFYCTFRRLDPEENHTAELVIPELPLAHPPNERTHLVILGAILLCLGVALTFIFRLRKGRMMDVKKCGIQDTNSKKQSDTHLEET
Method in brief: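 Tag1-PD-L1 and Tag2-PD-1 proteins preincubated with compound (0.1 nM to 10 μM, triplicate) 15 min at room temperature, then anti-Tag1-Eu³⁺/anti-Tag2-XL665 added for 2 h at room temperature. Excitation 337 nm, emission 665 and […]. Signal taken as 665/615 ratio ×10 000; IC50 fitted from inhibition rates.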

MC-38 [18] = experiment: Cytotoxicity against mouse MC38 cells assessed as inhibition of cell viability at 10 uM incubated for 24 hrs by MTT assay; format: functional, cell-based; method in brief: as §3
Jurkat [19] = experiment: Cytotoxicity against human Jurkat cells expressing PD-1/NFAT/Luc assessed as inhibition of cell viability at 10 uM incubated for 24 hrs by CCK8 assay; format: functional, cell-based; method in brief: as §4
CHO-K1 [20] = experiment: Cytotoxicity against CHO-K1 cells expressing PD-L1/aAPC assessed as inhibition of cell viability at 10 uM incubated for 24 hrs by MTT assay; format: functional, cell-based; conditions: Cricetulus griseus; method in brief: as §3
[21] = biological target: T1, Programmed cell death protein 1/Programmed cell death 1 ligand 1; experiment: Inhibition of human PD-1/PD-L1 interaction in human Jurkat cells expressing PD-1/NFAT/Luc cocultured with CHO-K1 cells expressing PD-L1/aAPC assessed as Jurkat T-lymphocyte activation measured after 6 hrs by luciferase reporter gene based luminescence assay; format: cell-based

SMILES | IC50 [17] [nM] | also measured
O=C(O)[C@@H](CO)NCc1cc(Cl)c(OCc2cccc(-c3ccccc3)c2Br)cc1OCc1ccc2nonc2c1 | – | Cmax [1]: 4.46 ng/mL; Tmax [2]: 2.33 h; clearance [3]: 39.6 mL/min/kg; Activity [4]: inactive; Activity (MC-38 [5]): inactive; AUC(0-t) at 24 h [6]: 860 ng·h/mL; Cmax [7]: 2090 ng/mL; bioavailability [8]: 0.35%; Activity (CHO-K1 [9]): inactive; Tmax [10]: 4.8 min; Activity (Jurkat [11]): inactive; half-life [12]: 4.17 h; AUC(0-t) at 24 h [13]: 15.2 ng·h/mL; RLU [14]: 1.81; IC50 [15]: > 30000 nM; half-life [16]: 4.04 h
O=C(O)[C@@H](CO)NCc1cc(Cl)c(OCc2cccc(-c3cccc(F)c3)c2Br)cc1OCc1ccc2nonc2c1 | 8.2 | Activity (MC-38 [5]): inactive; Activity (CHO-K1 [9]): inactive; Activity (Jurkat [11]): inactive
CC(C)C[C@H](NCc1cc(Cl)c(OCc2cccc(-c3ccccc3)c2Cl)cc1OCc1ccc2nonc2c1)C(=O)N[C@H](CC(C)C)C(=O)O | 1580 | –
O=C(O)[C@@H](CO)NCc1cc(Cl)c(OCc2cccc(-c3cccc(O)c3)c2Cl)cc1OCc1ccc2nonc2c1 | 58.7 | –
O=C(O)[C@@H](CO)NCc1cc(Cl)c(OCc2cccc(-c3ccc(F)cc3)c2Cl)cc1OCc1ccc2nonc2c1 | 56.1 | –
O=C(O)[C@@H](CO)NCc1ccc(OCc2cccc(-c3ccccc3)c2C(F)(F)F)cc1OCc1ccc2nonc2c1 | 1380 | –
O=C(O)[C@@H](CO)NCc1cc(Cl)c(OCc2cccc(-c3cccc(OCCO)c3)c2Cl)cc1OCc1ccc2nonc2c1 | 101 | –
O=C(O)[C@H]1C[C@@H](O)CN1Cc1cc(Cl)c(OCc2cccc(-c3ccccc3)c2Br)cc1OCc1ccc2nonc2c1 | 24.3 | Activity (MC-38 [18]): Active; Activity (Jurkat [19]): Active; Activity (CHO-K1 [20]): Active
CN1CCN(Cc2cc(Cl)c(OCc3cccc(-c4ccccc4)c3Br)cc2OCc2ccc3nonc3c2)CC1 | 3590 | –
OC[C@@H](O)CNCc1cc(Cl)c(OCc2cccc(-c3ccccc3)c2Br)cc1OCc1ccc2nonc2c1 | 15.9 | –
O=C(O)[C@@H]1CCCCN1Cc1cc(Cl)c(OCc2cccc(-c3ccccc3)c2Br)cc1OCc1ccc2nonc2c1 | 13.3 | –
CC(C)(C)OC[C@@H](NCc1cc(Cl)c(OCc2cccc(-c3ccccc3)c2Cl)cc1OCc1ccc2nonc2c1)C(=O)N[C@H](CO)C(=O)O | 393 | –
Cc1c(COc2ccc(CN[C@H](CO)C(=O)O)c(OCc3ccc4ccoc4c3)c2)cccc1-c1ccccc1 | 2340 | –
O=C(O)[C@@H](CO)NCc1cc(Cl)c(OCc2cccc(-c3cccc(OCCCO)c3)c2Cl)cc1OCc1ccc2nonc2c1 | 60.9 | –
O=C(O)[C@@H](CO)NCc1cc(Cl)c(OCc2cccc(-c3ccccc3)c2Cl)cc1OCc1ccc2nonc2c1 | 3.3 | –
Clc1cc(CNCCN2CCCCC2)c(OCc2ccc3nonc3c2)cc1OCc1cccc(-c2ccccc2)c1Cl | 291 | –
O=C(O)[C@@H](CO)NCc1cc(Cl)c(OCc2cccc(-c3ccccc3)c2F)cc1OCc1ccc2nonc2c1 | 3.5 | Activity (MC-38 [5]): inactive; Activity (CHO-K1 [9]): inactive; Activity (Jurkat [11]): inactive
O=C(O)CNCc1cc(Cl)c(OCc2cccc(-c3ccccc3)c2Br)cc1OCc1ccc2nonc2c1 | 33.7 | –
O=C(O)[C@@H](CO)NCc1cc(F)c(OCc2cccc(-c3ccccc3)c2Br)cc1OCc1ccc2nonc2c1 | 7.8 | Activity (MC-38 [5]): inactive; Activity (CHO-K1 [9]): inactive; Activity (Jurkat [11]): inactive
CS(=O)(=O)c1ccc(-c2cccc(COc3cc(OCc4ccc5nonc5c4)c(CN[C@H](CO)C(=O)O)cc3Cl)c2Cl)cc1 | > 1000 | –
Cc1c(COc2ccc(CN[C@H](CO)C(=O)O)c(OCc3cccc(C#N)c3)c2)cccc1-c1ccccc1 | 35.8 | EC50 [21]: 2080 nM; Activity (MC-38 [18]): Active; RLU [14]: 1.83; Activity (Jurkat [19]): Active; Activity (CHO-K1 [20]): Active

SMILES | IC50 [17] [nM] | also measured
O=C(O)[C@@H](CO)NCc1cc(Br)c(OCc2cccc(-c3ccccc3)c2Br)cc1OCc1ccc2nonc2c1 | 27.5 | –
O=C(O)[C@@H](CO)NCc1cc(Cl)c(OCc2cccc(-c3cccc(F)c3F)c2Cl)cc1OCc1ccc2nonc2c1 | 162 | –
O=S(=O)(O)CCNCc1cc(Cl)c(OCc2cccc(-c3ccccc3)c2Br)cc1OCc1ccc2nonc2c1 | 26.9 | –
O=C(O)[C@@H](CO)NCc1cc(Cl)c(OCc2cccc(-c3cccc(F)c3)c2Cl)cc1OCc1ccc2nonc2c1 | 6.5 | Activity (MC-38 [5]): inactive; Activity (CHO-K1 [9]): inactive; Activity (Jurkat [11]): inactive
O=C(O)C1CN(Cc2cc(Cl)c(OCc3cccc(-c4ccccc4)c3Br)cc2OCc2ccc3nonc3c2)C1 | 52.3 | –
O=C(O)[C@@H](CO)NCc1cc(Cl)c(OCc2cccc(-c3cccc(Cl)c3)c2Br)cc1OCc1ccc2nonc2c1 | 24.3 | –
OCCNCc1cc(Cl)c(OCc2cccc(-c3ccccc3)c2Br)cc1OCc1ccc2nonc2c1 | 30.8 | –
Cc1c(COc2ccc(CN[C@H](CO)C(=O)O)c(OCc3ccc4nonc4c3)c2)cccc1-c1ccccc1 | 33.7 | –
Cc1c(COc2cc(OCc3ccc4nonc4c3)c(CN[C@H](CO)C(=O)O)cc2Cl)cccc1-c1ccccc1 | 16.6 | –
OC1CCN(Cc2cc(Cl)c(OCc3cccc(-c4ccccc4)c3Br)cc2OCc2ccc3nonc3c2)CC1 | 1050 | –
Cc1c(COc2ccc(CN[C@H](CO)C(=O)O)c(OCc3cccc4nonc34)c2)cccc1-c1ccccc1 | 2160 | –
CC(=O)NCCNCc1cc(Cl)c(OCc2cccc(-c3ccccc3)c2Br)cc1OCc1ccc2nonc2c1 | 130 | –
COc1nc(OCc2cccc(-c3ccccc3)c2C)ccc1CNCCNC(C)=O | – | Activity (MC-38 [18]): Active; Activity (Jurkat [19]): Active; Activity (CHO-K1 [20]): Active
O=C1CC[C@@H](CNCc2cc(Cl)c(OCc3cccc(-c4ccccc4)c3Cl)cc2OCc2ccc3nonc3c2)N1 | 21.6 | –
O=C(O)[C@@H](CO)NCc1cc(F)c(OCc2cccc(-c3ccccc3)c2Cl)cc1OCc1ccc2nonc2c1 | 9.5 | –
NS(=O)(=O)CCNCc1cc(Cl)c(OCc2cccc(-c3ccccc3)c2Br)cc1OCc1ccc2nonc2c1 | 342 | –
COc1cccc(-c2cccc(COc3cc(OCc4ccc5nonc5c4)c(CN[C@H](CO)C(=O)O)cc3Cl)c2Br)c1 | 7.8 | –
OC[C@H](O)CNCc1cc(Cl)c(OCc2cccc(-c3ccccc3)c2Br)cc1OCc1ccc2nonc2c1 | 14.6 | –
OC1CCC(NCc2cc(Cl)c(OCc3cccc(-c4ccccc4)c3Br)cc2OCc2ccc3nonc3c2)CC1 (centres undefined) | 57.2 | –
Cc1c(COc2ccc(CN[C@H](CO)C(=O)O)c(OCc3ccc4nsnc4c3)c2)cccc1-c1ccccc1 | 206 | –
O=C(O)[C@@H](CO)NCc1cc(Cl)c(OCc2cccc(-c3cccc(OCCCO)c3)c2Br)cc1OCc1ccc2nonc2c1 | 30.9 | –
